22 molecules from ChEMBL document CHEMBL2157934, “Pyrrolidinyl phenylurea derivatives as novel CCR3 antagonists” (Bioorg Med Chem Lett, 2012) can be followed below.

Activity calls are given as the source filed them. No cut-off for these calls is given here.

Data set [1] deals with T1, C-C chemokine receptor type 3 (Homo sapiens, UniProt P51677).
T1 sequence (P51677 whole entry): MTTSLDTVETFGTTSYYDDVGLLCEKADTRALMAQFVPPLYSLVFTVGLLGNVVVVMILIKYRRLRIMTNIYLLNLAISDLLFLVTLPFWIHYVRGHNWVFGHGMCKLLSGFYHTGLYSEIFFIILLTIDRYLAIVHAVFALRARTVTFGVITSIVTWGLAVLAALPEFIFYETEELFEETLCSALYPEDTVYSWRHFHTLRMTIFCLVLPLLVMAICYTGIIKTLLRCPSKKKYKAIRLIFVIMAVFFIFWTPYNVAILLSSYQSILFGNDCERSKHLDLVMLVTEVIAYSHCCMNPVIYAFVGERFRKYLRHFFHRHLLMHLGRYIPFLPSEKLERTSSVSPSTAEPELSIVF
The experiment in a line: Antagonist activity at CCR3 receptor. The data set is classed as functional.

A short description of data set [2]: Oral bioavailability in cynomolgus monkey. It counts as ADME, organism-based, Macaca fascicularis. Particulars: in vivo.
The target in data set [3] is C-C chemokine receptor type 5 (Homo sapiens) (UniProt P51681). The experiment in a line: Inhibition of CCR5 receptor at 10 uM.
Sequence of C-C chemokine receptor type 5 (Homo sapiens) (P51681 whole entry, looked up): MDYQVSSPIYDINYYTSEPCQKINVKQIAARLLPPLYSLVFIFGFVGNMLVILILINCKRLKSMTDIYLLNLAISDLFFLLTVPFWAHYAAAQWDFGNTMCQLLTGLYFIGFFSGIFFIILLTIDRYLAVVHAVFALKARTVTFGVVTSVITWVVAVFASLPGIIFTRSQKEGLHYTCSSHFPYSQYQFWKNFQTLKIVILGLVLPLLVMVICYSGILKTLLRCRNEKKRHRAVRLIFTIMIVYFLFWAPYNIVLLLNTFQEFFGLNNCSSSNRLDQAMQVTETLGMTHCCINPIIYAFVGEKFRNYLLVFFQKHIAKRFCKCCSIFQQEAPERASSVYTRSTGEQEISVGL
The target in data set [4] is T2, C-C chemokine receptor type 3 (Homo sapiens) (UniProt P51677).
T2 sequence (whole entry): T1 sequence (P51677 whole entry)
The experiment in a line: (§1) Antagonist activity at CCR3 receptor in human eosinophils assessed as inhibition of CCL11-induced degranulation after 4 hrs by ELISA. It counts as functional. The essentials: (§2)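 Eosinophils isolated from peripheral blood of normal human volunteers; wells pre-blocked with 2.5% BSA in PBS, 2 h, 37 °C. 5 × 10^5 cells in RPMI 1640 with 0.5% BSA, with or without 0.6 nM human CCL11 and varying antagonist concentrations, incubated 4 h at 37 °C, 5% CO2. Supernatant EDN quantified by ELISA; IC50 from dose-response.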

The target in data set [5] is T1, C-C chemokine receptor type 3. Described as §1. The data set is classed as functional. The essentials: as §2
Data set [6] concerns the target C-C chemokine receptor type 2 (Homo sapiens) (UniProt P41597). The experiment in a line: Inhibition of CCR2 receptor at 10 uM.
Data set [7] has as its target T3, C-C chemokine receptor type 1 (Homo sapiens) (UniProt P32246).
T3 sequence (whole entry): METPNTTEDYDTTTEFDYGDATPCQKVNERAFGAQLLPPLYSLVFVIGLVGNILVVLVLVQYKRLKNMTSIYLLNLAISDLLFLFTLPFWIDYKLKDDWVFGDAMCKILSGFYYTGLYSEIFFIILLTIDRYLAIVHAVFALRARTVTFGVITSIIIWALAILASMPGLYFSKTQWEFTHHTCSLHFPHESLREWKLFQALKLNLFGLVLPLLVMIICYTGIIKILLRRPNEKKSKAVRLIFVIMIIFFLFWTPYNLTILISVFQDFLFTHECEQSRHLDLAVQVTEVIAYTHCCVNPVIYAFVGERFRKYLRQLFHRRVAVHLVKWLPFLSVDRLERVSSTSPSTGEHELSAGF
The experiment in a line: Inhibition of CCR1 receptor at 10 uM.

Sequence of C-C chemokine receptor type 2 (Homo sapiens) (P41597 whole entry, looked up): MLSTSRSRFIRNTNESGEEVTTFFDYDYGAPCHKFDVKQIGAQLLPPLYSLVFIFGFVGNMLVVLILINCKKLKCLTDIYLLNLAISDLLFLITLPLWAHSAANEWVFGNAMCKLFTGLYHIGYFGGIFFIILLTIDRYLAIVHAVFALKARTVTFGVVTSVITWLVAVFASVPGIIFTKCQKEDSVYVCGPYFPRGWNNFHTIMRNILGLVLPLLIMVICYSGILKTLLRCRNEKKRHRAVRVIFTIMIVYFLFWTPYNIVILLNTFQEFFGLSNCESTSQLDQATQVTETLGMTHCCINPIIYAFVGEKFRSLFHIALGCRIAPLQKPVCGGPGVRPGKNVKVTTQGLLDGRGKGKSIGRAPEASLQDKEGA

Consider `O=C(Nc1ccccc1)N[C@@H]1CCN(Cc2ccc3cc(F)ccc3c2)C1`, for which, in data set [1], inhibition was half-maximal at 50 nM (IC50).

The molecule `O=C(Nc1ccccc1OCCO)N[C@@H]1CCN(Cc2ccc3cc(F)ccc3c2)C1` showed a bioavailability in data set [2] of 22%. Also, the inhibition result in data set [3], in data set [6] and in data set [7] was “inactive” throughout. For the same molecule, the IC50 in data set [1] was 1.7 nM; in data set [5], 0.87 nM. Further, the inhibition result in data set [4] is “Dose-dependent effect”.

The molecule `O=C1N(CCc2ccccc2)CCC12CCN(Cc1ccc3cc(F)ccc3c1)CC2` showed a 50% inhibitory concentration (IC50) in data set [1] of 600 nM.

With `O=C(Nc1ccc(OCCO)cc1)N[C@@H]1CCN(Cc2ccc3cc(F)ccc3c2)C1`, the 50% inhibitory concentration (IC50) in data set [1] is 71 nM.

Turning to `O=C(NC1CCCCC1)N[C@@H]1CCN(Cc2ccc3cc(F)ccc3c2)C1`, in data set [1], the IC50 amounted to 41 nM.

In the case of `O=C(Nc1ccccc1COCCO)N[C@@H]1CCN(Cc2ccc3cc(F)ccc3c2)C1`, 9.9 nM corresponded to half-maximal inhibition in data set [1] (IC50).

In turn, `COCCOc1ccccc1NC(=O)N[C@@H]1CCN(Cc2ccc3cc(F)ccc3c2)C1` displayed an IC50 in data set [1] of 71 nM.

For the molecule `COCc1ccccc1NC(=O)N[C@@H]1CCN(Cc2ccc3cc(F)ccc3c2)C1`, in data set [1], the 50% inhibitory concentration (IC50) was 44 nM.

For `NC(=O)COc1ccccc1NC(=O)N[C@@H]1CCN(Cc2ccc3cc(F)ccc3c2)C1`, inhibition in data set [1] was half-maximal at 110 nM (IC50).

On to `O=C(Nc1ccccc1CCCO)N[C@@H]1CCN(Cc2ccc3cc(F)ccc3c2)C1`, for which half-maximal inhibition in data set [1] (IC50) was put at 24 nM.

Molecule `O=C(Nc1ccccc1OCCCCO)N[C@@H]1CCN(Cc2ccc3cc(F)ccc3c2)C1` registered an IC50 in data set [1] of 51 nM.

As to `CN(C)C(=O)COc1ccccc1NC(=O)N[C@@H]1CCN(Cc2ccc3cc(F)ccc3c2)C1`, in data set [1], the IC50 was 190 nM.

On to `O=C(Nc1ccccc1OCCCO)N[C@@H]1CCN(Cc2ccc3cc(F)ccc3c2)C1`, for which inhibition in data set [1] was half-maximal at 50 nM (IC50).

`O=C(Nc1ccccc1OCCOCCO)N[C@@H]1CCN(Cc2ccc3cc(F)ccc3c2)C1` gave a concentration for half-maximal inhibition (IC50) in data set [1] of 110 nM.

Regarding `O=C(Nc1cccc(OCCO)c1)N[C@@H]1CCN(Cc2ccc3cc(F)ccc3c2)C1`, the IC50 in data set [1] came out at 28 nM.

In the case of `O=C(NC1CCN(S(=O)(=O)c2ccccc2O)CC1)N1CCCN(Cc2ccc3cc(F)ccc3c2)CC1`, half-maximal inhibition in data set [1] (IC50) was put at 25 nM.

`O=C(NC1CCN(Cc2ccccc2)CC1)N1CCCN(Cc2ccc3cc(F)ccc3c2)CC1` returned an IC50 in data set [1] of 380 nM.

As to `CS(=O)(=O)N1CCC(NC(=O)N[C@@H]2CCN(Cc3ccc4cc(F)ccc4c3)C2)CC1`, the midpoint of inhibition in data set [1], the IC50, lay at 14 nM.

In data set [1], `CN(C)CCOc1ccccc1NC(=O)N[C@@H]1CCN(Cc2ccc3cc(F)ccc3c2)C1` registered a concentration for half-maximal inhibition (IC50) of 50 nM.

On to `O=C1OC2(CCN(Cc3ccc4cc(F)ccc4c3)CC2)c2ccccc2N1Cc1ccccc1`, for which, in data set [1], the midpoint of inhibition, the IC50, lay at 2000 nM.

Take `O=C(Nc1ccccc1CCO)N[C@@H]1CCN(Cc2ccc3cc(F)ccc3c2)C1`: the IC50 in data set [1] came to 12 nM.

In the case of `O=C(NC1CCN(S(=O)(=O)c2ccccc2O)CC1)N[C@@H]1CCN(Cc2ccc3cc(F)ccc3c2)C1`, in data set [1], it took 2.4 nM to reach half-maximal inhibition (IC50).

A word on the IC50: it is the concentration that gives 50% inhibition. What is called bioavailability is the share of a dose that reaches the circulation, judged against a reference dose that is usually intravenous.
